In ChEMBL document CHEMBL1122143, “Adriamycin analogues. Preparation and biological evaluation of some N-perfluoroacyl analogues of daunorubicin, adriamycin, and N-(trifluoroacetyl)adriamycin 14-valerate and their 9,10-anhydro derivatives” (1982):

Key:
Format in all cases: functional
CCRF-CEM = assay: Inhibitory activity against CCRF-CEM(human leukemic lymphoblastic) cells in culture.; details: read-out: ID50 (the source's name)
Method in brief: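 Human leukemic lymphoblastic CCRF-CEM cells grown in culture with continuous drug exposure for 48 h; growth inhibition measured.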

Mus musculus [1] = assay: In vivo growth inhibitory activity was measured against murine P388 leukemia cells as Percent increase in life span at the dose of 50.0 mg/kg/day
Method in brief: (§1)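 Murine P388 leukemia model: 10⁶ tumor cells inoculated ip on day 0. Compound given ip once daily on days 1-4 at the stated dose. Activity was expressed as percent increase in life span relative to untreated controls.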

Mus musculus [2] = assay: In vivo growth inhibitory activity was measured against murine P388 leukemia cells as Percent increase in life span at the dose of 80.0 mg/kg/day; method in brief: as §1
Mus musculus [3] = assay: In vivo growth inhibitory activity was measured against murine P388 leukemia cells as Percent increase in life span at the dose of 2.0 mg/kg/day; method in brief: as §1
Mus musculus [4] = assay: In vivo growth inhibitory activity was measured against murine P388 leukemia cells as Percent increase in life span at the dose of 40.0 mg/kg/day; method in brief: as §1
Mus musculus [5] = assay: In vivo growth inhibitory activity was measured against murine P388 leukemia cells as Percent increase in life span at the dose of 4.0 mg/kg/day; method in brief: as §1
Mus musculus [6] = assay: In vivo growth inhibitory activity was measured against murine P388 leukemia cells as percent increase in life span at the dose of 40.0 mg/kg/day; method in brief: as §1
Mus musculus [7] = assay: In vivo growth inhibitory activity was measured against murine P388 leukemia cells as Percent increase in life span at the dose of 20.0 mg/kg/day; method in brief: as §1

SMILES	IC50 (CCRF-CEM) [µM]	other results
COc1cccc2c1C(=O)c1c(O)c3c(c(O)c1C2=O)C=C(C(=O)CO)C[C@@H]3OC1CC(NC(=O)C(F)(F)C(F)(F)C(F)(F)F)C(O)C(C)O1 (stereo partly drawn)	7.3	
CCCCC(=O)OCC(=O)C1=Cc2c(O)c3c(c(O)c2[C@@H](OC2CC(NC(=O)C(F)(F)C(F)(F)C(F)(F)F)C(O)C(C)O2)C1)C(=O)c1c(OC)cccc1C3=O (stereo partly drawn)	2.31	
COc1cccc2c1C(=O)c1c(O)c3c(c(O)c1C2=O)C[C@@](O)(C(C)=O)C[C@@H]3OC1CC(NC(=O)C(F)(F)C(F)(F)F)C(O)C(C)O1 (stereo partly drawn)	1.01	ILS at 50 mg/kg/day (Mus musculus [1]): 27%
COc1cccc2c1C(=O)c1c(O)c3c(c(O)c1C2=O)C[C@@](O)(C(=O)CO)C[C@@H]3OC1CC(NC(=O)C(F)(F)C(F)(F)C(F)(F)F)C(O)C(C)O1 (stereo partly drawn)	1.49	ILS at 50 mg/kg/day (Mus musculus [1]): 54%
COc1cccc2c1C(=O)c1c(O)c3c(c(O)c1C2=O)C[C@@](O)(C(C)=O)C[C@@H]3OC1CC(NC(=O)C(F)(F)F)C(O)C(C)O1 (stereo partly drawn)	0.27	ILS at 80 mg/kg/day (Mus musculus [2]): 83%
COc1cccc2c1C(=O)c1c(O)c3c(c(O)c1C2=O)C[C@@](O)(C(C)=O)C[C@@H]3O[C@H]1C[C@H](N)[C@H](O)[C@H](C)O1 [DAUNORUBICIN]	0.04	ILS at 2 mg/kg/day (Mus musculus [3]): 91%
CCCCC(=O)OCC(=O)[C@]1(O)Cc2c(O)c3c(c(O)c2[C@@H](OC2CC(NC(=O)C(F)(F)F)C(O)C(C)O2)C1)C(=O)c1c(OC)cccc1C3=O (stereo partly drawn)	0.24	ILS at 40 mg/kg/day (Mus musculus [4]): 429%
COc1cccc2c1C(=O)c1c(O)c3c(c(O)c1C2=O)C[C@@](O)(C(C)=O)C[C@@H]3OC1CC(NC(=O)C(F)(F)C(F)(F)C(F)(F)F)C(O)C(C)O1 (stereo partly drawn)	> 1.35	ILS at 40 mg/kg/day (Mus musculus [4]): 45%
COc1cccc2c1C(=O)c1c(O)c3c(c(O)c1C2=O)C[C@@](O)(C(=O)CO)C[C@@H]3O[C@H]1C[C@H](N)[C@H](O)[C@H](C)O1 [DOXORUBICIN]	0.066	ILS at 4 mg/kg/day (Mus musculus [5]): 132%
CCCCC(=O)OCC(=O)[C@]1(O)Cc2c(O)c3c(c(O)c2[C@@H](OC2CC(NC(=O)C(F)(F)C(F)(F)C(F)(F)F)C(O)C(C)O2)C1)C(=O)c1c(OC)cccc1C3=O (stereo partly drawn)	> 1.14	ILS at 50 mg/kg/day (Mus musculus [1]): 0%
COc1cccc2c1C(=O)c1c(O)c3c(c(O)c1C2=O)C=C(C(=O)CO)C[C@@H]3OC1CC(NC(=O)C(F)(F)C(F)(F)F)C(O)C(C)O1 (stereo partly drawn)	8.41	
COc1cccc2c1C(=O)c1c(O)c3c(c(O)c1C2=O)C=C(C(C)=O)C[C@@H]3OC1CC(NC(=O)C(F)(F)C(F)(F)C(F)(F)F)C(O)C(C)O1 (stereo partly drawn)	> 13.8	
CCCCC(=O)OCC(=O)C1=Cc2c(O)c3c(c(O)c2[C@@H](OC2CC(NC(=O)C(F)(F)C(F)(F)F)C(O)C(C)O2)C1)C(=O)c1c(OC)cccc1C3=O (stereo partly drawn)	0.56	
CCCCC(=O)OCC(=O)[C@]1(O)Cc2c(O)c3c(c(O)c2[C@@H](OC2CC(NC(=O)C(F)(F)C(F)(F)F)C(O)C(C)O2)C1)C(=O)c1c(OC)cccc1C3=O (stereo partly drawn)	1.18	ILS at 50 mg/kg/day (Mus musculus [1]): 0%
COc1cccc2c1C(=O)c1c(O)c3c(c(O)c1C2=O)C[C@@](O)(C(=O)CO)C[C@@H]3OC1CC(NC(=O)C(F)(F)C(F)(F)F)C(O)C(C)O1 (stereo partly drawn)	0.41	ILS at 50 mg/kg/day (Mus musculus [1]): 372%
CCCCC(=O)OCC(=O)C1=Cc2c(O)c3c(c(O)c2[C@@H](OC2CC(NC(=O)C(F)(F)F)C(O)C(C)O2)C1)C(=O)c1c(OC)cccc1C3=O (stereo partly drawn)	1.19	ILS at 40 mg/kg/day (Mus musculus [4]): 27%
COc1cccc2c1C(=O)c1c(O)c3c(c(O)c1C2=O)C=C(C(C)=O)C[C@@H]3OC1CC(NC(=O)C(F)(F)C(F)(F)F)C(O)C(C)O1 (stereo partly drawn)	0.5	
COc1cccc2c1C(=O)c1c(O)c3c(c(O)c1C2=O)C=C(C(=O)CO)C[C@@H]3OC1CC(NC(=O)C(F)(F)F)C(O)C(C)O1 (stereo partly drawn)	5.79	ILS at 40 mg/kg/day (Mus musculus [6]): 63%
COc1cccc2c1C(=O)c1c(O)c3c(c(O)c1C2=O)C=C(C(C)=O)C[C@@H]3OC1CC(NC(=O)C(F)(F)F)C(O)C(C)O1 (stereo partly drawn)		ILS at 40 mg/kg/day (Mus musculus [4]): 45%
COc1cccc2c1C(=O)c1c(O)c3c(c(O)c1C2=O)C[C@@](O)(C(=O)CO)C[C@@H]3OC1CC(NC(=O)C(F)(F)F)C(O)C(C)O1 (stereo partly drawn)	0.23	ILS at 20 mg/kg/day (Mus musculus [7]): 481%
